{
  "source": "ChEMBL document CHEMBL3862011",
  "about": "“Neuroprotective effects of benzyloxy substituted small molecule monoamine oxidase B inhibitors in Parkinson's disease” (Bioorg Med Chem, 2016)",
  "key": {"[1]": {"test": "Cytotoxicity against rat PC12 cells assessed as cell survival at 20 uM after 72 hrs by MTT assay relative to control", "type": "toxicity, PC-12", "conditions": "read-out: Survival"}, "[2]": {"test": "Neuroprotective activity against 6-OHDA-induced toxicity in rat PC12 cells assessed as cell survival at 20 uM preincubated for 24 hrs followed by 6-OHDA addition measured after 24 hrs by MTT assay relative to control", "type": "functional", "conditions": "PC-12, read-out: Survival", "method_in_brief": "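PC12 cells seeded 5×10^3/well, after 24 h given compound at 20 μM for 24 h at 37 °C, then exposed to 6-OHDA (40 μM) or rotenone (1 μM) for 24 h. […] Mean ± SEM of three independent experiments.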"}, "[3]": {"test_system": "PC-12", "test": "Neuroprotective activity against rotenone-induced toxicity in rat PC12 cells assessed as increase in cell survival preincubated for 24 hrs followed by rotenone addition measured after 24 hrs by MTT assay", "type": "functional, cell-based", "method_in_brief": "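PC12 cells in RPMI-1640 with 10% FBS were seeded at 5×10^3 cells/well. After 24 h, compounds at 20 μM were added for 24 h at 37 °C, followed by 6-OHDA (40 μM) or rotenone (1 μM) for 24 h. Viability by MTT (570 nm, reference 630 nm), expressed as percent of untreated control. […] Mean ± SEM.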"}, "[4]": {"test_system": "PC-12", "test": "Neuroprotective activity against 6-OHDA-induced apoptosis in rat PC12 cells assessed as late apoptotic cells at 5 uM after 24 hrs by 7-AAD/annexin V APC staining-based flow cytometric method (reference value: 4.4%)", "type": "functional"}, "[5]": {"test_system": "PC-12", "test": "Neuroprotective activity against 6-OHDA-induced apoptosis in rat PC12 cells assessed as late apoptotic cells at 10 uM after 24 hrs by 7-AAD/annexin V APC staining-based flow cytometric method (reference value: 4.4%)", "type": "functional"}, "[6]": {"test_system": "PC-12", "test": "Neuroprotective activity against 6-OHDA-induced apoptosis in rat PC12 cells assessed as necrotic cells at 10 uM after 24 hrs by 7-AAD/annexin V APC staining-based flow cytometric method (reference value: 0.6%)", "type": "functional"}, "[7]": {"test_system": "PC-12", "test": "Neuroprotective activity against 6-OHDA-induced apoptosis in rat PC12 cells assessed as late apoptotic cells at 20 uM after 24 hrs by 7-AAD/annexin V APC staining-based flow cytometric method (reference value: 4.4%)", "type": "functional"}, "[8]": {"test_system": "PC-12", "test": "Neuroprotective activity against 6-OHDA-induced apoptosis in rat PC12 cells assessed as necrotic cells at 20 uM after 24 hrs by 7-AAD/annexin V APC staining-based flow cytometric method (reference value: 0.6%)", "type": "functional"}, "[9]": {"test_system": "PC-12", "test": "Neuroprotective activity against 6-OHDA-induced apoptosis in rat PC12 cells assessed as viable cells at 20 uM after 24 hrs by 7-AAD/annexin V APC staining-based flow cytometric method (reference value: […])", "type": "functional", "conditions": "PC-12, 24 h, read-out: Activity"}, "[10]": {"test_system": "PC-12", "test": "Neuroprotective activity against 6-OHDA-induced apoptosis in rat PC12 cells assessed as late apoptotic cells at 40 uM after 24 hrs by 7-AAD/annexin V APC staining-based flow cytometric method (reference value: 4.4%)", "type": "functional"}, "[11]": {"test_system": "PC-12", "test": "Neuroprotective activity against 6-OHDA-induced apoptosis in rat PC12 cells assessed as viable cells at 40 uM after 24 hrs by 7-AAD/annexin V APC staining-based flow cytometric method (reference value: […])", "type": "functional", "conditions": "PC-12, 24 h, read-out: Activity"}, "[12]": {"test_system": "PC-12", "test": "Neuroprotective activity against rotenone-induced apoptosis in rat PC12 cells assessed as early apoptotic cells at 5 uM after 24 hrs by 7-AAD/annexin V APC staining-based flow cytometric method (reference value: 2.2%)", "type": "functional"}, "[13]": {"test_system": "PC-12", "test": "Neuroprotective activity against rotenone-induced apoptosis in rat PC12 cells assessed as necrotic cells at 5 uM after 24 hrs by 7-AAD/annexin V APC staining-based flow cytometric method (reference value: 48.6%)", "type": "functional"}, "[14]": {"test_system": "PC-12", "test": "Neuroprotective activity against rotenone-induced apoptosis in rat PC12 cells assessed as early apoptotic cells at 10 uM after 24 hrs by 7-AAD/annexin V APC staining-based flow cytometric method (reference value: 2.2%)", "type": "functional"}, "[15]": {"test_system": "PC-12", "test": "Neuroprotective activity against rotenone-induced apoptosis in rat PC12 cells assessed as early apoptotic cells at 20 uM after 24 hrs by 7-AAD/annexin V APC staining-based flow cytometric method (reference value: 2.2%)", "type": "functional"}, "[16]": {"test_system": "PC-12", "test": "Neuroprotective activity against rotenone-induced apoptosis in rat PC12 cells assessed as late apoptotic cells at 20 uM after 24 hrs by 7-AAD/annexin V APC staining-based flow cytometric method (reference value: 9.9%)", "type": "functional"}, "[17]": {"test_system": "PC-12", "test": "Neuroprotective activity against rotenone-induced apoptosis in rat PC12 cells assessed as necrotic cells at 20 uM after 24 hrs by 7-AAD/annexin V APC staining-based flow cytometric method (reference value: 48.6%)", "type": "functional"}, "[18]": {"test_system": "PC-12", "test": "Neuroprotective activity against rotenone-induced apoptosis in rat PC12 cells assessed as viable cells at 20 uM after 24 hrs by 7-AAD/annexin V APC staining-based flow cytometric method (reference value: 39.3%)", "type": "functional", "conditions": "PC-12, 24 h, read-out: Activity"}, "[19]": {"test_system": "PC-12", "test": "Neuroprotective activity against rotenone-induced toxicity in rat PC12 cells assessed as increase in cell viability after 24 hrs by phase-contrast microscopic method", "type": "functional, cell-based", "method_in_brief": "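PC12 cells were exposed to 5-40 μM test compound together with 40 μM 6-OHDA or 1 μM rotenone for 24 h. Viability was judged from phase-contrast images against untreated controls.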"}, "[20]": {"test_system": "PC-12", "test": "Neuroprotective activity against 6-OHDA-induced apoptosis in rat PC12 cells assessed as decrease in nuclear condensation at 20 uM after 24 hrs by Hoechst 33258 staining-based fluorescent inverted microscopic method", "type": "functional, cell-based", "method_in_brief": "(§1)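 PC12 cells exposed to 6-OHDA or rotenone with test treatment were stained with Hoechst 33258 for 30 min, mounted on glass slides under cover slips, and examined by fluorescent inverted microscopy.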"}, "[21]": {"test_system": "PC-12", "test": "Neuroprotective activity against rotenone-induced apoptosis in rat PC12 cells assessed as decrease in nuclear condensation at 20 uM after 24 hrs by Hoechst 33258 staining-based fluorescent inverted microscopic method", "type": "functional, cell-based", "method_in_brief": "as §1"}, "[22]": {"test_system": "PC-12", "test": "Neuroprotective activity against rotenone-induced apoptosis in rat PC12 cells assessed as decrease in nuclear fragmentation at 20 uM after 24 hrs by Hoechst 33258 staining-based fluorescent inverted microscopic method", "type": "functional, cell-based", "method_in_brief": "as §1"}, "[23]": {"test_system": "PC-12", "test": "Neuroprotective activity against rotenone-induced reactive oxygen species accumulation in rat PC12 cells after 24 hrs by DCFH-DA probe-based flow cytometric method", "type": "functional, cell-based", "method_in_brief": "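PC12 cells were seeded at 2×10^5 cells/well in six-well plates and cultured with or without various concentrations of test samples for 24 h. After washing, they were loaded with DCFH-DA for 30 min at 37 °C in the dark, washed and harvested. DCF fluorescence read by flow cytometry (ex 488/em 525 nm), reported as mean fluorescence intensity.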"}, "[24]": {"test_system": "Mus musculus", "test": "Acute toxicity in Kunming mouse assessed as mortality at 2000 mg/kg measured for 14 days", "type": "organism-based", "conditions": "in vivo, 336 h", "method_in_brief": "(§2)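 Kunming mice (20 ± 2 g), 10 per group, vehicle control group; fasted overnight, single oral dose in 0.5% CMC-Na suspension. Observed continuously for 4 h, intermittently to 24 h, then occasionally to day 14 for behaviour, mortality, food and water intake and body weight; sacrificed under ether on day 14.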"}, "[25]": {"test_system": "Mus musculus", "test": "Acute toxicity in Kunming mouse assessed as abnormal changes in food consumption at 2000 mg/kg measured for 14 days", "type": "organism-based", "conditions": "in vivo, 336 h", "method_in_brief": "as §2"}, "[26]": {"test": "in vitro", "conditions": "PAMPA"}},
  "note": "Active and inactive are the calls of the source. The calls are words filed in the database; no cut-off is given here.",
  "data": [
    {"smiles": "O=C1CCOc2cc(OCc3ccc(F)cc3)ccc21", "values": [
      {"measurement": "viability at 72 h, 20 µM", "setting": "[1]", "result": 94.5, "unit": "%"},
      {"measurement": "viability at 20 µM", "setting": "[2]", "result": 134, "unit": "%"},
      {"measurement": "Activity", "setting": "[3]", "result": "Dose-dependent effect"},
      {"measurement": "Activity", "setting": "[4]", "result": 1.8, "unit": "%"},
      {"measurement": "Activity", "setting": "[5]", "result": 3.3, "unit": "%"},
      {"measurement": "Activity", "setting": "[6]", "result": 4, "unit": "%"},
      {"measurement": "Activity", "setting": "[7]", "result": 0.3, "unit": "%"},
      {"measurement": "Activity", "setting": "[8]", "result": 1.1, "unit": "%"},
      {"measurement": "viability at 20 µM", "setting": "[9]", "result": 87.8, "unit": "%"},
      {"measurement": "Activity", "setting": "[10]", "result": 0.2, "unit": "%"},
      {"measurement": "viability at 40 µM", "setting": "[11]", "result": 90.8, "unit": "%"},
      {"measurement": "Activity", "setting": "[12]", "result": 3.3, "unit": "%"},
      {"measurement": "Activity", "setting": "[13]", "result": 33.2, "unit": "%"},
      {"measurement": "Activity", "setting": "[14]", "result": 5, "unit": "%"},
      {"measurement": "Activity", "setting": "[15]", "result": 2.5, "unit": "%"},
      {"measurement": "Activity", "setting": "[16]", "result": 9.5, "unit": "%"},
      {"measurement": "Activity", "setting": "[17]", "result": 30.2, "unit": "%"},
      {"measurement": "viability at 20 µM", "setting": "[18]", "result": 57.8, "unit": "%"},
      {"measurement": "Activity", "setting": "[19]", "result": "Dose-dependent effect"},
      {"measurement": "Activity", "setting": "[20]", "result": "Active"},
      {"measurement": "Activity", "setting": "[21]", "result": "Active"},
      {"measurement": "Activity", "setting": "[22]", "result": "Active"},
      {"measurement": "Activity", "setting": "[23]", "result": "Dose-dependent effect"},
      {"measurement": "Activity", "setting": "[24]", "result": "Non-Toxic"},
      {"measurement": "Activity", "setting": "[25]", "result": "Non-Toxic"},
      {"measurement": "Papp at 16 h, 100 ug/ml", "setting": "[26]", "result": 14.3, "unit": "×10⁻⁶ cm/s"}
    ]}
  ]
}
